Test results reported in ChEMBL document CHEMBL4184227, “Surrogating and redirection of pyrazolo[1,5-a]pyrimidin-7(4H)-one core, a novel class of potent and selective DPP-4 inhibitors” (Bioorg Med Chem, 2018).

Columns and labels:
Mus musculus [1] = organism: Mus musculus; experiment: animal or person; conditions: C57BL/6, ip, read-out: MED
Dipeptidyl peptidase 9 = Dipeptidyl peptidase 9 (Homo sapiens, UniProt Q86TI2); experiment: Inhibition of recombinant human DPP9 using H-Gly-Pro-AMC as substrate measured after 10 mins by fluorescence assay
Chain of Dipeptidyl peptidase 9 (Q86TI2 whole entry): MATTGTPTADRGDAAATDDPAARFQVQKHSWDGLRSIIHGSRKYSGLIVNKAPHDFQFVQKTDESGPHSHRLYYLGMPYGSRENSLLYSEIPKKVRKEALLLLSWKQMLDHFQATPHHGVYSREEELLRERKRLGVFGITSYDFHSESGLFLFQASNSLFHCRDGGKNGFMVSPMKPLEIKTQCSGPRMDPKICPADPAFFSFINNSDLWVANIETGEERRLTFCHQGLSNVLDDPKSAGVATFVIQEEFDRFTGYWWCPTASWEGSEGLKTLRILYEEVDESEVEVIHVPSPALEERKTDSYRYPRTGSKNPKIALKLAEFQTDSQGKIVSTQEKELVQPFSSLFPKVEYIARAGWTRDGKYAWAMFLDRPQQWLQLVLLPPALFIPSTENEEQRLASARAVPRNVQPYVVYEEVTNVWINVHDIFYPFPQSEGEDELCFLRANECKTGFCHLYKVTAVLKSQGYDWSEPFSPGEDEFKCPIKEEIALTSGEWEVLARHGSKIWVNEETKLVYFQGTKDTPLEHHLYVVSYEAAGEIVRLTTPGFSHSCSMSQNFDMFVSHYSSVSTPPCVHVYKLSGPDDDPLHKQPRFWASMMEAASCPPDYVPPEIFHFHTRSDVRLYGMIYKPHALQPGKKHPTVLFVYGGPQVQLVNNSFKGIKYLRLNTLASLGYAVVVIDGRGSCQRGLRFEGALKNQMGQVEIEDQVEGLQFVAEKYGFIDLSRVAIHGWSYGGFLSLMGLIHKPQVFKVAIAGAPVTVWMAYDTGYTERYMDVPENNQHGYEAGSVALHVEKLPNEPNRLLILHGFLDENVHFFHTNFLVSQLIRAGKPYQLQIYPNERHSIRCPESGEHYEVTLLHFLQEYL
Outline: (§1)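 Recombinant human DPP-8 or DPP-9 in 100 mM Tris-HCl, 100 mM NaCl, pH 7.8 was combined with inhibitor and H-Gly-Pro-AMC substrate (303 final). The mixture was incubated at 37 °C for 10 min, then fluorescence was read at ex 380/em 460 nm; values are means of three experiments.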

[2] = Cytotoxicity against human HepG2 cells assessed as cell viability at 100 uM after 48 hrs by MTT assay relative to control; assay type: cell-based; conditions: read-out: Activity
Outline: (§2)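 HepG2 cells in DMEM were exposed to compound in DMSO at 1–100 μM final, or DMSO alone as negative control, for 48 h. MTT (5 mg/ml, 20 µL) was then added for 6 h, the supernatant removed and the formazan dissolved in DMSO. Absorbance was read at 490 nm; viability is expressed versus control; mean ± SD, n=3.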

Mus musculus [3] = experiment: Antidiabetic activity in ip dosed C57BL/6 mouse as reduction in blood glucose level administered as single dose pretreated for 30 mins followed by dextrose-challenge measured up to 2 hrs by IPGTT; assay type: functional, organism-based
Outline: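 Diabetic male mice (strain given as C57BL/6 and as BALB/c) received a single intraperitoneal dose of 1, 5 or 10 mg/kg, or saline as control, 30 min before an injected dextrose challenge (2 g/kg). Blood glucose was read at 0, 0.5, 1, 1.5 and 2 h, and glucose AUC was computed over 0–120 min; mean ± SD, n = 4.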

Dipeptidyl peptidase 8 = Dipeptidyl peptidase 8 (Homo sapiens, UniProt Q6V1X1); experiment: Inhibition of recombinant human DPP8 using H-Gly-Pro-AMC as substrate measured after 10 mins by fluorescence assay
Chain of Dipeptidyl peptidase 8 (Q6V1X1 whole entry): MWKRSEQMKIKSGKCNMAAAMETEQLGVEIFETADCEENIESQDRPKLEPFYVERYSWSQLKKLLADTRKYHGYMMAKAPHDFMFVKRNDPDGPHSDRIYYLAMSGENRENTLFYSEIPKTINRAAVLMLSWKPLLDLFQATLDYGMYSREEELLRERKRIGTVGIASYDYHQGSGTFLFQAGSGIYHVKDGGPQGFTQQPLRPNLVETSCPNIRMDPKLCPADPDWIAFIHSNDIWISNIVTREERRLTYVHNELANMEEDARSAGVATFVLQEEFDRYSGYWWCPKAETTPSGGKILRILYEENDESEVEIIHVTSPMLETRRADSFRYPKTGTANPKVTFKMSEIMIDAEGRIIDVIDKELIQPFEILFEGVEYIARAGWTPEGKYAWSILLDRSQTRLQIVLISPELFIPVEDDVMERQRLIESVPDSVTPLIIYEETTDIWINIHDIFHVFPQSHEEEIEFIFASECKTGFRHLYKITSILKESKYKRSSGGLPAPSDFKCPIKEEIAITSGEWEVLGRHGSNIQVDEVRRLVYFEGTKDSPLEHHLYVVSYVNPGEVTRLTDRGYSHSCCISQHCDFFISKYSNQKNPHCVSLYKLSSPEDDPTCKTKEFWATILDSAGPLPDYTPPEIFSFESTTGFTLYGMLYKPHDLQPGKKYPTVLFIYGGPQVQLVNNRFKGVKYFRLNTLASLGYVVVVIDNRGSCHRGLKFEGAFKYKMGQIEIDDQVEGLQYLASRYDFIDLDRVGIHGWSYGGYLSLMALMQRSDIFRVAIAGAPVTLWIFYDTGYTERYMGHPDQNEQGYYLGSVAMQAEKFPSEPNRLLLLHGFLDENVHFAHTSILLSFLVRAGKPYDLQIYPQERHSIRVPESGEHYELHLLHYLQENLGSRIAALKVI
Outline: as §1

HepG2 [4] = experiment: Cytotoxicity against human HepG2 cells assessed as reduction in cell viability after 48 hrs by MTT assay; assay type: cell-based; conditions: hepg2, 48 h
Outline: as §2

HepG2 [5] = experiment: Cytotoxicity against human HepG2 cells assessed as reduction in cell viability at 100 uM after 48 hrs by MTT assay; assay type: cell-based; conditions: hepg2, 48 h
Outline: as §2

| SMILES | minimal effective dose (Mus musculus [1]) | IC50 (Dipeptidyl peptidase 9) | viability at 48 h, 100 µM [2] | Activity (Mus musculus [3]) | IC50 (Dipeptidyl peptidase 8) | Activity (HepG2 [4]) | Activity (HepG2 [5]) |
| --- | --- | --- | --- | --- | --- | --- | --- |
| N#Cc1ccccc1Cn1c(N2CCNCC2)cc(=O)n2nccc12 | 1 mg/kg | > 100 µM | > 60% | Dose-dependent effect | > 100 µM | Dose-dependent effect | – |
| Cc1ccc(Cn2c(N3CCNCC3)cc(=O)n3nccc23)cc1 | – | > 100 µM | – | – | > 100 µM | – | – |
| N#Cc1ccccc1Cc1c(Cl)nc2ccnn2c1N1CCC[C@@H](N)C1 | – | > 100 µM | – | – | > 100 µM | Dose-dependent effect | Toxic |
| N#Cc1ccccc1Cn1c(N2CCC[C@@H](N)C2)cc(=O)n2nccc12 | – | > 100 µM | – | – | > 100 µM | – | – |
| O=c1cc(N2CCNCC2)n(Cc2ccccc2[N+](=O)[O-])c2ccnn12 | – | > 100 µM | – | – | > 100 µM | – | – |
| Cc1ccc(Cn2c(N3CCC[C@@H](N)C3)cc(=O)n3nccc23)cc1 | – | > 100 µM | – | – | > 100 µM | – | – |
| O=c1cc(N2CCNCC2)n(Cc2ccccc2)c2ccnn12 | – | > 100 µM | – | – | > 100 µM | – | – |
